Laboratory results as given in ChEMBL document CHEMBL1221320, “N(G)-Acyl-argininamides as NPY Y(1) receptor antagonists: Influence of structurally diverse acyl substituents on stability and affinity” (Bioorg Med Chem, 2010).

Legend:
[1] = Distribution coefficient, log D of the compound; type: physicochemical; conditions: octanol/water
Summary of the method: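 Calculated at pH 7.4 by ACD software. Experimental values came from RP-HPLC on a C18 column at 25 °C and 0.30 mL/min, using 10 mM ammonium acetate pH 7.4 versus acetonitrile (5→98% over 30 min). Injection was 2 µL of a 1 mM DMSO solution with diode-array detection. Retention time was calibrated against six reference compounds.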

[2] = biological target: T1, Neuropeptide Y receptor type 1 (Homo sapiens, UniProt P25929); assay: Displacement of [3H]UR-MK114 from NPY1 receptor in human SK-N-MC cells; type: cell-based
T1 sequence (P25929 whole entry): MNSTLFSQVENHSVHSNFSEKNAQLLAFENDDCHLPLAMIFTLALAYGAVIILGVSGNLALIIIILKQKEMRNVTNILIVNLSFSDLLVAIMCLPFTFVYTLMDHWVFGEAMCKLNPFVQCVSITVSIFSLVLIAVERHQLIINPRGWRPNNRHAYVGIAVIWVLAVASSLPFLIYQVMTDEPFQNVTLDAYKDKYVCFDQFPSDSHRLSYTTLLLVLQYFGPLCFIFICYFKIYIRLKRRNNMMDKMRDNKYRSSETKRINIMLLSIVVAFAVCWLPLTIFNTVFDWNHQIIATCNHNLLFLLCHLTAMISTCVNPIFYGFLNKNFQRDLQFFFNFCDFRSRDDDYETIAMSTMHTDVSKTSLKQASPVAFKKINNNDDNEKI
Summary of the method: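 Data were fitted with four-parameter sigmoidal curves. IC50 was converted to Ki by Cheng–Prusoff using the radioligand KD. Mean ± SEM of two or three independent experiments. Assay period from solution preparation to read-out was 60–90 min.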

[3] = biological target: T2, Neuropeptide Y receptor type 1 (Homo sapiens) (UniProt P25929); assay: Antagonist activity at NPY1 receptor in human HEL cells assessed as inhibition of NPY-induced calcium mobilization by Fura-2 assay; type: functional, cell-based
T2 sequence (whole entry): T1 sequence (P25929 whole entry)

| SMILES | logD ([1]; read-out: logD) | Ki ([2]; read-out: Ki) | Kb [3] | further results |
| --- | --- | --- | --- | --- |
| NCc1cn(CCCC(=O)NC(N)=NCCC[C@@H](NC(=O)C(c2ccccc2)c2ccccc2)C(=O)NCc2ccc(O)cc2)nn1 | 1.7 | 6.7 nM | – | – |
| CCCCCCCCCCCCC#CC#CCCCCCCCCC(=O)NC(=N)NCCC[C@@H](NC(=O)C(c1ccccc1)c1ccccc1)C(=O)NCc1ccc(O)cc1 | – | 1500 nM | 140 nM | – |
| N=C(N)NCCCCCC(=O)NC(=N)NCCC[C@@H](NC(=O)C(c1ccccc1)c1ccccc1)C(=O)NCc1ccc(O)cc1 | -0.3 | 51 nM | 18 nM | – |
| NC(=NCCC[C@@H](NC(=O)C(c1ccccc1)c1ccccc1)C(=O)NCc1ccc(O)cc1)NC(=O)CCCCCCC(=O)NCCC(=O)O | 0.7 | 73 nM | – | – |
| CCCCCCCCCCCCCCCC(=O)NC(=N)NCCC[C@@H](NC(=O)C(c1ccccc1)c1ccccc1)C(=O)NCc1ccc(O)cc1 | – | – | 170 nM | – |
| N=C(NCCC[C@@H](NC(=O)C(c1ccccc1)c1ccccc1)C(=O)NCc1ccc(O)cc1)NC(=O)CCC(=O)NCCNC(=O)c1ccc(F)cc1 | 3.5 | – | – | – |
| N=C(N)NCCC[C@@H](NC(=O)C(c1ccccc1)c1ccccc1)C(=O)NCc1ccc(O)cc1 | 0.7 | – | – | – |
| N=C(NCCC[C@@H](NC(=O)C(c1ccccc1)c1ccccc1)C(=O)NCc1ccc(O)cc1)NC(=O)CCC(=O)NCCN | -1.3 | – | – | – |
| N=C(NCCC[C@@H](NC(=O)C(c1ccccc1)c1ccccc1)C(=O)NCc1ccc(O)cc1)NC(=O)c1ccc2ccc3cccc4ccc1c2c34 | 7.2 | – | – | Ki ([2]; sk-n-mc): Not Active |
| CC(=O)OC[C@@H](OC(C)=O)[C@@H](OC(C)=O)[C@H](OC(C)=O)[C@@H](OC(C)=O)C(=O)NC(=N)NCCC[C@@H](NC(=O)C(c1ccccc1)c1ccccc1)C(=O)NCc1ccc(O)cc1 | – | – | 110 nM | – |
| N=C(NCCC[C@@H](NC(=O)C(c1ccccc1)c1ccccc1)C(=O)NCc1ccc(O)cc1)NC(=O)COCCOCCOCC(=O)NCCNC(=O)c1ccc2ccc3cccc4ccc1c2c34 | 6 | 59 nM | – | – |
| N=C(NCCC[C@@H](NC(=O)C(c1ccccc1)c1ccccc1)C(=O)NCc1ccc(O)cc1)NC(=O)CCCn1cc(CO)nn1 | 1.8 | 3 nM | 0.4 nM | – |
| CCCCCCCCCCCCCCCC(=O)NC(N)=NCCC[C@@H](NC(=O)C(c1ccccc1)c1ccccc1)C(=O)NCc1ccc(O)cc1 | – | 460 nM | – | logD [1]: 9.4 |
| CCC(=O)NCCNCCNC(=O)CCC(=O)NC(=N)NCCC[C@@H](NC(=O)C(c1ccccc1)c1ccccc1)C(=O)NCc1ccc(O)cc1 | -0.6 | – | – | – |
| CC(=O)OC[C@@H](OC(C)=O)[C@@H](OC(C)=O)[C@H](OC(C)=O)[C@@H](OC(C)=O)C(=O)NC(N)=NCCC[C@@H](NC(=O)C(c1ccccc1)c1ccccc1)C(=O)NCc1ccc(O)cc1 | 3.5 | 83 nM | – | – |
| N=C(NCCC[C@@H](NC(=O)C(c1ccccc1)c1ccccc1)C(=O)NCc1ccc(O)cc1)NC(=O)CCC(=O)OC[C@H]1O[C@@H](O)[C@H](O)[C@@H](O)[C@H]1O | 0.9 | 41 nM | 510 nM | – |
| COC(=O)CCNC(=O)CCCCCCC(=O)NC(N)=NCCC[C@@H](NC(=O)C(c1ccccc1)c1ccccc1)C(=O)NCc1ccc(O)cc1 | 2.9 | 260 nM | – | – |
| N=C(NCCC[C@@H](NC(=O)C(c1ccccc1)c1ccccc1)C(=O)NCc1ccc(O)cc1)NC(=O)CCCCCCC(=O)NCCN | -0.3 | 130 nM | 230 nM | – |

The next lines start with results.

| logD ([1]; read-out: logD) | Ki ([2]; read-out: Ki) | Kb [3] | SMILES | further results |
| --- | --- | --- | --- | --- |
| – | – | 450 nM | N=C(NCCC[C@@H](NC(=O)C(c1ccccc1)c1ccccc1)C(=O)NCc1ccc(O)cc1)NC(=O)CCCCCCC(=O)NCCC(=O)O | – |
| -1.4 | – | – | N=C(N)NCCNC(=O)CCC(=O)NC(=N)NCCC[C@@H](NC(=O)C(c1ccccc1)c1ccccc1)C(=O)NCc1ccc(O)cc1 | – |
| 4.6 | 40 nM | 1.1 nM | N=C(NCCC[C@@H](NC(=O)C(c1ccccc1)c1ccccc1)C(=O)NCc1ccc(O)cc1)NC(=O)CCCCCCC(=O)NCCC(=O)OCc1ccccc1 | – |
| 3.9 | 0.9 nM | – | COC(=O)CCCCCCC(=O)NC(N)=NCCC[C@@H](NC(=O)C(c1ccccc1)c1ccccc1)C(=O)NCc1ccc(O)cc1 | – |
| – | – | 14 nM | N=C(NCCC[C@@H](NC(=O)C(c1ccccc1)c1ccccc1)C(=O)NCc1ccc(O)cc1)NC(=O)CCCn1cc(CN)nn1 | – |
| – | – | 170 nM | COC(=O)CCNC(=O)CCCCCCC(=O)NC(=N)NCCC[C@@H](NC(=O)C(c1ccccc1)c1ccccc1)C(=O)NCc1ccc(O)cc1 | – |
| 7.6 | 270 nM | – | N=C(NCCC[C@@H](NC(=O)C(c1ccccc1)c1ccccc1)C(=O)NCc1ccc(O)cc1)NC(=O)CCCc1ccc2ccc3cccc4ccc1c2c34 | – |
| – | – | 0.06 nM | COC(=O)CCCCCCC(=O)NC(=N)NCCC[C@@H](NC(=O)C(c1ccccc1)c1ccccc1)C(=O)NCc1ccc(O)cc1 | – |
| -1.8 | – | – | N=C(NCCC[C@@H](NC(=O)C(c1ccccc1)c1ccccc1)C(=O)NCc1ccc(O)cc1)NC(=O)CCC(=O)NCCNCCN | – |
